Measured values reported in ChEMBL document CHEMBL4118021, “Studies of TAK1-centered polypharmacology with novel covalent TAK1 inhibitors” (Bioorg Med Chem, 2017).
Activity calls are given as the source filed them. The rule behind the calls is not given here.

Tests used:
[1] = biological target: Tyrosine-protein phosphatase non-receptor type 1 (Homo sapiens) (UniProt P18031); test: Binding affinity to PTPN1 in human NCI-H23 cells at 1 uM by mass spectrometry based pull down assay; assay type: cell-based
[2] = biological target: Arginine--tRNA ligase, cytoplasmic (Homo sapiens) (UniProt P54136); test: Binding affinity to RARS in human NCI-H23 cells at 1 uM by mass spectrometry based pull down assay; assay type: cell-based
[3] = tested on: NCI-H23; test: Binding affinity to PTGES3L-AARSD1 in human NCI-H23 cells at 1 uM by mass spectrometry based pull down assay; assay type: cell-based
[4] = biological target: Phosphoglycerate kinase 1 (Homo sapiens) (UniProt P00558); test: Binding affinity to PGK1 in human NCI-H358 cells at 1 uM by mass spectrometry based pull down assay; assay type: cell-based
[5] = biological target: 80S Ribosome (Homo sapiens) (UniProt P08865+P42677+P62753+P15880+P23396+P61247+P62701+P22090+P46782+P62081+P62241+P46781+P46783+P62280+P25398+P62277+P62263+P62841+P62244+P62249+P08708+P62269+P39019+P60866+P63220+P62266+P62847+P62851+P62854+P62979+P62857+P62273+P62861+P39023+P36578+P46777+Q02878+P18124+P62424+P62917+P32969+P27635+P62906+P62913+P30050+P26373+P40429+P50914+P61313+P18621+Q07020+Q02543+P84098+P46778+P35268+P62829+P62750+P83731+P61254+P61353+P46776+P46779+P47914+P62888+P62899+P62910+P49207+P42766+P18077+Q9Y3U8+P83881+P61927+P61513+P63173+P62891+P62945+P05388+P05386); test: Binding affinity to RPS17 in human NCI-H23 cells at 1 uM by mass spectrometry based pull down assay; assay type: cell-based
[6] = biological target: Cysteine and glycine-rich protein 1 (Homo sapiens) (UniProt P21291); test: Binding affinity to CSRP1 in human NCI-H23 cells at 1 uM by mass spectrometry based pull down assay; assay type: cell-based
[7] = biological target: Small ribosomal subunit protein eS6 (Homo sapiens) (UniProt P62753); test: Binding affinity to RPS6 in human NCI-H358 cells at 1 uM by mass spectrometry based pull down assay; assay type: cell-based
[8] = biological target: Poly(rC)-binding protein 2 (Homo sapiens) (UniProt Q15366); test: Binding affinity to PCBP2 in human NCI-H358 cells at 1 uM by mass spectrometry based pull down assay; assay type: cell-based
[9] = biological target: Ribosomal protein S6 kinase alpha-3 (Homo sapiens) (UniProt P51812); test: Binding affinity to RPS6KA3 in human NCI-H358 cells at 1 uM by mass spectrometry based pull down assay; assay type: cell-based
[10] = biological target: Cancer-related nucleoside-triphosphatase (Homo sapiens) (UniProt Q9BSD7); test: Binding affinity to NTPCR in human NCI-H23 cells at 1 uM by mass spectrometry based pull down assay; assay type: cell-based
[11] = biological target: Ras-related protein Rab-22A (Homo sapiens) (UniProt Q9UL26); test: Binding affinity to RAB22A in human NCI-H358 cells at 1 uM by mass spectrometry based pull down assay; assay type: cell-based
[12] = biological target: Cytoplasmic dynein 1 intermediate chain 2 (Homo sapiens) (UniProt Q13409); test: Binding affinity to DYNC1I2 in human NCI-H23 cells at 1 uM by mass spectrometry based pull down assay; assay type: cell-based
[13] = biological target: Tropomyosin alpha-4 chain (Homo sapiens) (UniProt P67936); test: Binding affinity to TPM4 in human NCI-H23 cells at 1 uM by mass spectrometry based pull down assay; assay type: cell-based
[14] = biological target: Translation initiation factor eIF2B subunit gamma (Homo sapiens) (UniProt Q9NR50); test: Binding affinity to EIF2B3 in human NCI-H23 cells at 1 uM by mass spectrometry based pull down assay; assay type: cell-based
[15] = biological target: Retinaldehyde dehydrogenase 3 (Homo sapiens) (UniProt P47895); test: Binding affinity to ALDH1A3 in human NCI-H358 cells at 1 uM by mass spectrometry based pull down assay; assay type: cell-based
Procedure, shortened: (§1)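 NCI-H23 or NCI-H358 cells were grown and lysed. Lysates were incubated overnight at 4 °C with 1 μM biotinylated covalent probe or DMSO, then pulled down on streptavidin beads. Proteins were run on polyacrylamide gels and stained with Coomassie. Bands were excised, digested and identified by mass spectrometry.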

[16] = biological target: 14-3-3 protein theta (Homo sapiens) (UniProt P27348); test: Binding affinity to YWHAQ in human NCI-H23 cells at 1 uM by mass spectrometry based pull down assay; assay type: cell-based
[17] = biological target: Ribonucleoside-diphosphate reductase large subunit (Homo sapiens) (UniProt P23921); test: Binding affinity to RRM1 in human NCI-H23 cells at 1 uM by mass spectrometry based pull down assay; assay type: cell-based
[18] = biological target: Small ribosomal subunit protein mS29 (Homo sapiens) (UniProt P51398); test: Binding affinity to DAP3 in human NCI-H23 cells at 1 uM by mass spectrometry based pull down assay; assay type: cell-based
[19] = biological target: Ribosomal protein S6 kinase alpha-3 (Homo sapiens) (UniProt P51812); test: Binding affinity to RPS6KA3 in human NCI-H23 cells at 1 uM by mass spectrometry based pull down assay; assay type: cell-based
[20] = biological target: LIM domain kinase 1 (Homo sapiens) (UniProt P53667); test: Binding affinity to LIMK1 in human NCI-H358 cells at 1 uM by mass spectrometry based pull down assay; assay type: cell-based
[21] = biological target: Cytosolic iron-sulfur assembly component 2B (Homo sapiens) (UniProt Q9Y3D0); test: Binding affinity to FAM96B in human NCI-H23 cells at 1 uM by mass spectrometry based pull down assay; assay type: cell-based
[22] = biological target: Aldehyde dehydrogenase X, mitochondrial (Homo sapiens) (UniProt P30837); test: Binding affinity to ALDH1B1 in human NCI-H358 cells at 1 uM by mass spectrometry based pull down assay; assay type: cell-based; procedure, shortened: as §1
[23] = biological target: ADP-ribosylation factor-like protein 8B (Homo sapiens) (UniProt Q9NVJ2); test: Binding affinity to ARL8B in human NCI-H358 cells at 1 uM by mass spectrometry based pull down assay; assay type: cell-based
[24] = biological target: Delta-1-pyrroline-5-carboxylate synthase (Homo sapiens) (UniProt P54886); test: Binding affinity to ALDH18A1 in human NCI-H358 cells at 1 uM by mass spectrometry based pull down assay; assay type: cell-based; procedure, shortened: as §1
[25] = biological target: Vascular endothelial growth factor receptor 1 (Homo sapiens) (UniProt P17948); test: Inhibition of human FLT1 (781 to 1239 residues) expressed in bacterial expression system assessed as enzyme activity at 10 uM by KINOMEScan assay relative to control; design: scale not given: the % may be the effect or the level left
Procedure, shortened: (§2)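 In vitro ATP-site competition binding assay across a panel of 456 kinases, with compound tested at 1 and 10 μM.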

[26] = biological target: Mast/stem cell growth factor receptor Kit (Homo sapiens) (UniProt P10721); test: Inhibition of human KIT (571 to 952 residues) expressed in bacterial expression system assessed as enzyme activity at 10 uM by KINOMEScan assay relative to control; design: scale not given: the % may be the effect or the level left; procedure, shortened: as §2
Chain of Mast/stem cell growth factor receptor Kit (Homo sapiens) (P10721 whole entry, the tested form may be a part): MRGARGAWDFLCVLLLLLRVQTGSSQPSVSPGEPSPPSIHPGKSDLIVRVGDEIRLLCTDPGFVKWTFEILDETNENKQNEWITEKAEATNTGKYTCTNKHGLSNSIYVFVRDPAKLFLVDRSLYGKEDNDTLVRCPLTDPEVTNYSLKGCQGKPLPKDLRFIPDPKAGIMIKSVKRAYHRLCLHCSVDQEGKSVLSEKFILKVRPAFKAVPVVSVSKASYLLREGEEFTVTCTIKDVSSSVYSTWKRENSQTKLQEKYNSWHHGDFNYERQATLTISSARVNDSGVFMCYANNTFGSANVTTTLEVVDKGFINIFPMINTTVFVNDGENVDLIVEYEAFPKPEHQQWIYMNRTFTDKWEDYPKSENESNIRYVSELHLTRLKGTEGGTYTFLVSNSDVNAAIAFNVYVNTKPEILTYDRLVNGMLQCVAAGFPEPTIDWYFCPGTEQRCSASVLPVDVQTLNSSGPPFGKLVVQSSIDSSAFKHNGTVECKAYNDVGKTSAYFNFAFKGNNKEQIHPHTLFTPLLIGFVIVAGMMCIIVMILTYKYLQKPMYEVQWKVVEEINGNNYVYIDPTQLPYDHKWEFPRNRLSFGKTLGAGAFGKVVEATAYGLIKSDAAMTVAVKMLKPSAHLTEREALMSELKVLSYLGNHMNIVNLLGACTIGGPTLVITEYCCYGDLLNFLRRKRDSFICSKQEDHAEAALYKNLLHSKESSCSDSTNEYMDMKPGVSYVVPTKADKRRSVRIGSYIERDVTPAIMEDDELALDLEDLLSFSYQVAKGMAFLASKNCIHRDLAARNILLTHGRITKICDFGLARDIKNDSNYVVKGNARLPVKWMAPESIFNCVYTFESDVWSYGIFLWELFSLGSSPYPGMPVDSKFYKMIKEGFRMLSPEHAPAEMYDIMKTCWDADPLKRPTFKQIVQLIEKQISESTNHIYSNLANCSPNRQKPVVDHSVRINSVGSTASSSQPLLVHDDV

Chain of Ribosomal protein S6 kinase alpha-3 (Homo sapiens) (P51812 whole entry, the tested form may be a part): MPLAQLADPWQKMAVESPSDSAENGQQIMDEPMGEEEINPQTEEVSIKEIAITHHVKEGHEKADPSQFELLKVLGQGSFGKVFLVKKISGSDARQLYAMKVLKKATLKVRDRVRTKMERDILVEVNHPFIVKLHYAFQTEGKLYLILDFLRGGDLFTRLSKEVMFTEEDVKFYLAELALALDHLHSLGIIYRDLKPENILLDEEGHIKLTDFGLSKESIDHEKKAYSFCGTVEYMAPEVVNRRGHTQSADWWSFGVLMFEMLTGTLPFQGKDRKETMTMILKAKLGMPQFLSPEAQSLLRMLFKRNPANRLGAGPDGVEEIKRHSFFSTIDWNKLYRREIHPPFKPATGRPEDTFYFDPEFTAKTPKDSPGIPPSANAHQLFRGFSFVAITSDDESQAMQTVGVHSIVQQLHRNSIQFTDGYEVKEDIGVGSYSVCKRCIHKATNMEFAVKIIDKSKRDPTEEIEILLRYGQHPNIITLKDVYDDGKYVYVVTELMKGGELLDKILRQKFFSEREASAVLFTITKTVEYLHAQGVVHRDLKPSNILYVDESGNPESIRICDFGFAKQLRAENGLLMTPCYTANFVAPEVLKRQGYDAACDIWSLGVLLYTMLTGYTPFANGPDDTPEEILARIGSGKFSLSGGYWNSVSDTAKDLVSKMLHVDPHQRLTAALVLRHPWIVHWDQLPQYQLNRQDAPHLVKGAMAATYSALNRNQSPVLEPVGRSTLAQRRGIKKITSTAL
Chain of ADP-ribosylation factor-like protein 8B (Homo sapiens) (Q9NVJ2 whole entry): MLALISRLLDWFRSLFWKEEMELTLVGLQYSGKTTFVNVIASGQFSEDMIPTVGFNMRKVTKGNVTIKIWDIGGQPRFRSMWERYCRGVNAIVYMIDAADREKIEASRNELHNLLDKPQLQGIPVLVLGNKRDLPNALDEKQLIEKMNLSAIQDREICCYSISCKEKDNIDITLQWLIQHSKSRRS
Chain of Ras-related protein Rab-22A (Homo sapiens) (Q9UL26 whole entry): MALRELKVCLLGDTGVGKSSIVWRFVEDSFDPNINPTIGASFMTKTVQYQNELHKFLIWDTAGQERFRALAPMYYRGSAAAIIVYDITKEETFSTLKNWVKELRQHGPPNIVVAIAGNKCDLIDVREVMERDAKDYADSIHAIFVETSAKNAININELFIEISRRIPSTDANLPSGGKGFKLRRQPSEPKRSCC
Chain of Tyrosine-protein phosphatase non-receptor type 1 (Homo sapiens) (P18031 whole entry): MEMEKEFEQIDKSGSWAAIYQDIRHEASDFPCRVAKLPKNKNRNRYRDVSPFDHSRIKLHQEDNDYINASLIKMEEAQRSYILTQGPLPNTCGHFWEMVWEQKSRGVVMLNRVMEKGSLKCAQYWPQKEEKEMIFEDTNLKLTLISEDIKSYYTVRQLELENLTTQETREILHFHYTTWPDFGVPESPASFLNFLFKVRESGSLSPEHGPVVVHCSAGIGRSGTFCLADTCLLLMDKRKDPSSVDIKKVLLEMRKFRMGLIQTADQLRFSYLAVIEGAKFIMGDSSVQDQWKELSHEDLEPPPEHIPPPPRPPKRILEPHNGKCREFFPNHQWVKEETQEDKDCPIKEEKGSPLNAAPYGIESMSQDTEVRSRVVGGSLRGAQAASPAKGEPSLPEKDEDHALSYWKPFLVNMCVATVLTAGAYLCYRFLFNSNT
Chain of 14-3-3 protein theta (Homo sapiens) (P27348 whole entry): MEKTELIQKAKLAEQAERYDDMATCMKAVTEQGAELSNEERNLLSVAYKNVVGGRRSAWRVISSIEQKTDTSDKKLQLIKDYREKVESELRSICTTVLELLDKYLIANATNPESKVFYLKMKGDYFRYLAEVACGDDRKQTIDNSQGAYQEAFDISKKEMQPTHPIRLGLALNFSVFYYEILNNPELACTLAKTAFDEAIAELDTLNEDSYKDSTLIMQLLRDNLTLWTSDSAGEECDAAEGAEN
Chain of Cysteine and glycine-rich protein 1 (Homo sapiens) (P21291 whole entry): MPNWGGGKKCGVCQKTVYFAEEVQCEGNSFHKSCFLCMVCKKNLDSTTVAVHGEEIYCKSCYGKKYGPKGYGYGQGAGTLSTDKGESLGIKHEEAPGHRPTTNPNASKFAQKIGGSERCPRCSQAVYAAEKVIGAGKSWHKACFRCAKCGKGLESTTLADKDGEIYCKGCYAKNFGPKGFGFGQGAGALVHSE
Chain of Delta-1-pyrroline-5-carboxylate synthase (Homo sapiens) (P54886 whole entry, the tested form may be a part): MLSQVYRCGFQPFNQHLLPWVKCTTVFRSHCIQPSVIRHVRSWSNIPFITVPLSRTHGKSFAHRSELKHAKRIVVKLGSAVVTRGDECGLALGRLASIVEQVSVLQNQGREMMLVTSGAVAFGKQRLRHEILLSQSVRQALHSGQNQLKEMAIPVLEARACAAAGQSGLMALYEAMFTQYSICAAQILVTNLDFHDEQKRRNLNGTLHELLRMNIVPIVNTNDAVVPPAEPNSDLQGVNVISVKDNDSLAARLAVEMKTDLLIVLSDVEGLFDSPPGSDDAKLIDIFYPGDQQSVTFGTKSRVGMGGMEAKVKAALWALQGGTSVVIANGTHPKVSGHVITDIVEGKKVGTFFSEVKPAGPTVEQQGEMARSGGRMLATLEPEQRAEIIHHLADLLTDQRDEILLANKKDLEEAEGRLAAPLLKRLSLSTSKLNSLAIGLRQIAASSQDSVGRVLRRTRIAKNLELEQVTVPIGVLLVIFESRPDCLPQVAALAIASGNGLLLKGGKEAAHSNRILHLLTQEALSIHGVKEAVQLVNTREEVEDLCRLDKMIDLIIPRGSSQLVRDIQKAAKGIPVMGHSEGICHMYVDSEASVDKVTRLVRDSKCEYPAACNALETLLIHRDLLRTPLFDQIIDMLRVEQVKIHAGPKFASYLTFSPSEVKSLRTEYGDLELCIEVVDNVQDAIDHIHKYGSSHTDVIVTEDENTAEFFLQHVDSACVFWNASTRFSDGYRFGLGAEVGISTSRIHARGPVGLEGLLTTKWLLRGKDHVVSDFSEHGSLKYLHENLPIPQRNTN
Chain of Retinaldehyde dehydrogenase 3 (Homo sapiens) (P47895 whole entry): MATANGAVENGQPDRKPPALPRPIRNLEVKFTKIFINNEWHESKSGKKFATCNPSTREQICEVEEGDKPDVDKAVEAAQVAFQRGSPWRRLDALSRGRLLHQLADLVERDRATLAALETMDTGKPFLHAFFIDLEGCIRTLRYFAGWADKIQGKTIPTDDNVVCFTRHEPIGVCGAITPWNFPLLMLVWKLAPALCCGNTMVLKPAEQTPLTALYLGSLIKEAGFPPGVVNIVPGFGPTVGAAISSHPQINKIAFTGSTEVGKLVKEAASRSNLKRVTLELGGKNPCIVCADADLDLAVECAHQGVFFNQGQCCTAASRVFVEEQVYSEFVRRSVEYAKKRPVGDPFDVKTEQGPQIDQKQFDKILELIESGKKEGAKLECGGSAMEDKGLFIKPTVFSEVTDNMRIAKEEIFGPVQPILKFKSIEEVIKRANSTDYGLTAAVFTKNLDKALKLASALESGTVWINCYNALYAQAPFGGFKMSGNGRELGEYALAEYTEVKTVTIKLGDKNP
Chain of Arginine--tRNA ligase, cytoplasmic (Homo sapiens) (P54136 whole entry): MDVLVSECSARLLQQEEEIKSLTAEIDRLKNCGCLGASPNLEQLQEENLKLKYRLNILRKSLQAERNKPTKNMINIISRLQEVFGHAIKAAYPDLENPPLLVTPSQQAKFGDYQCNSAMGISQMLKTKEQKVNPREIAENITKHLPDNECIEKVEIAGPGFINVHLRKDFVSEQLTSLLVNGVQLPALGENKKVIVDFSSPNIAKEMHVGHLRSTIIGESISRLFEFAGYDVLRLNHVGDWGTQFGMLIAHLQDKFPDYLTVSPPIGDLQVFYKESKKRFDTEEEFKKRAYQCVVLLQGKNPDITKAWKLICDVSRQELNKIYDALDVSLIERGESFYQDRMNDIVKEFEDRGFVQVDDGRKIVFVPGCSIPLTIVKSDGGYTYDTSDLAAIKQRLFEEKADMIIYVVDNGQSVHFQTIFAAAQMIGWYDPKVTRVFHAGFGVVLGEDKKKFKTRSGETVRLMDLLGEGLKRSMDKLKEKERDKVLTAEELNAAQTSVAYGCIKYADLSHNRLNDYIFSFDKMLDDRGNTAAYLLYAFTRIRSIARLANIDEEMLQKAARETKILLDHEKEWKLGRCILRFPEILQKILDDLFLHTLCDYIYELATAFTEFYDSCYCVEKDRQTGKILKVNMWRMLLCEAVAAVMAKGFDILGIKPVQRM

## C=CC(=O)Nc1ccccc1Nc1nc(Nc2ccc(N3CCN(CCOCCOCCOCCNC(=O)CCCC[C@@H]4SC[C@@H]5NC(=O)N[C@@H]54)CC3)cc2)ncc1Cl
[1]
  Activity: Active
[2]
  Activity: Active
[3]
  Activity: Active
[4]
  Activity: Active
[5]
  Activity: Active
[6]
  Activity: Active
[7]
  Activity: Active
[8]
  Activity: Active
[9]
  Activity: Active
[10]
  Activity: Active
[11]
  Activity: Active
[12]
  Activity: Active
[13]
  Activity: Active
[14]
  Activity: Active
[15]
  Activity: Active
[16]
  Activity: Active
[17]
  Activity: Active
[18]
  Activity: Active
[19]
  Activity: Active
[20]
  Activity: Active
[21]
  Activity: Active
[22]
  Activity: Active
[23]
  Activity: Active
[24]
  Activity: Active

## COc1cc(O)c2c(c1)/C=C/C[C@H](O)[C@H](O)C(=O)/C=C\C[C@H](C)OC2=O
[25]
  Activity: 0.5%
[26]
  Activity: 0.6%
